Measurements reported in ChEMBL document CHEMBL4043223, “Structure-activity relationship study of small molecule inhibitors of the DEPTOR-mTOR interaction” (Bioorg Med Chem Lett, 2017).
pIC50: −log10 of the molar value. One block for each molecule: values may come before it. Active and inactive are the calls of the source. No cut-off for these calls is given here.

Experiments:
[1] = tested on: RPMI-8226; assay: Cytotoxicity against human RPMI8226 cells after 48 hrs by MTT assay; assay type: functional, cell-based; conditions: RPMI-8226, 48 h
How it was run: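 MTT in RPMI-8226 cells: 1–2 × 10^4 cells per well in complete medium, exposed 48 h to a range of compound concentrations. MTT reduction to formazan read at 570 nm. Quadruplicate wells per group; OD given as % of DMSO-only control set at 100%. IC50 taken from the concentration series.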

[2] = tested on: MM1.S; assay: Cytotoxicity against human MM1S cells after 48 hrs by MTT assay; assay type: functional, cell-based
How it was run: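 MM1.S myeloma cells (DEPTOR-over-expressing) in 48 h MTT: 1–2 × 10^4 cells per well, graded compound concentrations, formazan at 570 nm. Quadruplicate wells; survival as % of DMSO control; IC50 derived from the concentration range.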

[3] = target: DEP domain-containing mTOR-interacting protein (Homo sapiens) (UniProt Q8TB45); assay: Inhibition of mTOR binding to DEPTOR in human RPMI8226 cells assessed as increase in mTORC2-associated AKT phosphorylation at S473 residue by Western blot analysis; assay type: cell-based
[4] = target: DEP domain-containing mTOR-interacting protein (Homo sapiens) (UniProt Q8TB45); assay: Inhibition of DEPTOR in human RPMI8226 cells assessed as upregulation of mTORC1-dependant p21 expression at 0.5 to 2 uM after 6 hrs by Western blot analysis; assay type: cell-based
[5] = target: DEP domain-containing mTOR-interacting protein (Homo sapiens) (UniProt Q8TB45); assay: Inhibition of mTOR binding to DEPTOR in human RPMI8226 cells assessed as increase in mTORC1-associated p70 phosphorylation at […] after 6 hrs by Western blot analysis; assay type: cell-based
[6] = tested on: RPMI-8226; assay: Induction of apoptosis in human RPMI8226 cells assessed as caspase3 activation at 0.12 to 2 uM after 48 hrs by cytofix/cytoperm staining based flow cytometry; assay type: functional, cell-based
How it was run: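 Caspase-3 flow cytometry 48 h after drug exposure of 8226 cells. 10^6 cells washed in PBS, fixed and permeabilized in cytofix/cytoperm, stained 30 min with PE-conjugated anti-active-caspase-3 (1:5 dilution). % apoptosis = drug-treated minus DMSO-control positives; mean ± SD, n = 4.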

[7] = tested on: PBL; assay: Cytotoxicity against PBL (unknown origin) after 48 hrs by MTT assay; assay type: cell-based
How it was run: (§1)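 Normal peripheral blood lymphocytes tested head-to-head with 8226 myeloma cells in 48 h MTT assays. […] Therapeutic index = IC50(PBL)/IC50(8226).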

[8] = Therapeutic index, ratio of IC50 for PBL (unknown origin) to IC50 for human RPMI8226 cells; how it was run: as §1
[9] = target: DEP domain-containing mTOR-interacting protein (Homo sapiens) (UniProt Q8TB45); assay: Inhibition of mTOR binding to DEPTOR in human RPMI8226 cells at 0.5 uM treated 6 hrs followed by DEPTOR immunoprecipitation by immunoblotting analysis; assay type: cell-based
How it was run: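 Co-immunoprecipitation: 8226 cells treated 6 h with DMSO or 0.5 µM compound. DEPTOR immunoprecipitated; precipitates immunoblotted for DEPTOR and bound mTOR.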

[10] = tested on: RPMI-8226; assay: Cytotoxicity against RAPTOR knockdown human RPMI8226 cells at 0.12 to 1 uM after 48 hrs by MTT assay; assay type: functional, cell-based
How it was run: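 8226 cells infected with lentivirus carrying shRAPTOR or control shSCRAMBLE, knockdown confirmed by immunoblot. Cells then incubated with increasing compound concentrations; MTT read-out after 48 h, formazan at 570 nm, as % of DMSO control.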

[11] = tested on: RPMI-8226; assay: Cytotoxicity against human RPMI8226 cells after 48 hrs in presence of mTOR inhibitor pp242 by MTT assay; assay type: functional, cell-based
[12] = tested on: RPMI-8226; assay: Induction of apoptosis in human RPMI8226 cells assessed as caspase3 activation in presence of mTOR inhibitor pp242 by cytofix/cytoperm staining based flow cytometry; assay type: functional, cell-based
[13] = target: DEP domain-containing mTOR-interacting protein (Homo sapiens) (UniProt Q8TB45); assay: Inhibition of mTOR binding to DEPTOR in human RPMI8226 cells assessed as increase in mTORC1-associated 4E-BP1 phosphorylation by Western blot analysis; assay type: cell-based
[14] = target: DEP domain-containing mTOR-interacting protein (Homo sapiens) (UniProt Q8TB45); assay: Inhibition of mTOR binding to DEPTOR in human RPMI8226 cells assessed as increase in mTORC1-associated S6 phosphorylation by Western blot analysis; assay type: cell-based
[15] = target: DEP domain-containing mTOR-interacting protein (Homo sapiens) (UniProt Q8TB45); assay: Inhibition of mTOR binding to DEPTOR in human RPMI8226 cells assessed as increase in mTORC2-associated SGK phosphorylation by Western blot analysis; assay type: cell-based
[16] = target: DEP domain-containing mTOR-interacting protein (Homo sapiens) (UniProt Q8TB45); assay: Inhibition of mTOR binding to DEPTOR in human RPMI8226 cells assessed as decrease in AKT phosphorylation at […] residue by Western blot analysis; assay type: cell-based
[17] = target: DEP domain-containing mTOR-interacting protein (Homo sapiens) (UniProt Q8TB45); assay: Inhibition of mTOR binding to DEPTOR in human RPMI8226 cells assessed as increase in mTORC1-associated p70 phosphorylation at 1 uM after 6 hrs by Western blot analysis; assay type: cell-based
How it was run: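 8226 cells exposed 6 h to compound, DMSO in untreated controls. Lysates run on 12.5% SDS-PAGE, transferred to PVDF, probed for phospho- and total p70. Densitometric phospho/total ratio expressed as fold versus parent compound B set at 1; mean ± SD, n = 4.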

[18] = target: DEP domain-containing mTOR-interacting protein (Homo sapiens) (UniProt Q8TB45); assay: Inhibition of mTOR binding to DEPTOR in human RPMI8226 cells at 1 uM treated 6 hrs followed by DEPTOR immunoprecipitation by immunoblotting analysis; assay type: cell-based
How it was run: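 RPMI8226 myeloma cells exposed to compound or DMSO for 6 h; DEPTOR immunoprecipitated from cell extracts, and precipitates immunoblotted for DEPTOR and co-precipitated mTOR. Proteins resolved by 12.5% SDS-PAGE, transferred to PVDF and detected with specific antibodies.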

Sequence of DEP domain-containing mTOR-interacting protein (Homo sapiens) (Q8TB45 whole entry, the tested form may be a part): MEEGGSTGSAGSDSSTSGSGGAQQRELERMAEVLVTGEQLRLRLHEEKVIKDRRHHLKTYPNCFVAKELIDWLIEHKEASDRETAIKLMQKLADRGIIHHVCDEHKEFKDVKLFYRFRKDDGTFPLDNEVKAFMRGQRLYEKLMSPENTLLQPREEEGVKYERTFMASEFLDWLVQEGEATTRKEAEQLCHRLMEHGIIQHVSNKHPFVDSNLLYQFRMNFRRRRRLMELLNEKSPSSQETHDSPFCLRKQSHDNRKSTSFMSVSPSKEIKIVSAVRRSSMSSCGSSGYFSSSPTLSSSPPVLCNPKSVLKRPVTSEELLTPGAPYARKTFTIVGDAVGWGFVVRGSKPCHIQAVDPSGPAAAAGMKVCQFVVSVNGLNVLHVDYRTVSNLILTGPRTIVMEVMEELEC

Structure (SMILES): Cc1cccc(NN=C2C(Cl)=C(Cl)C(Cl)=C2Cl)c1
pIC50 [1]: 5.70
pIC50 [2]: < 5.52

Structure (SMILES): ClC1=C(Cl)C(Cl)=C(Cl)C1=NNc1cc(Cl)cc(Cl)c1
pIC50 [1]: 6.10
pIC50 [2]: 5.70

Structure (SMILES): NN=c1c2ccccc2oc2ccccc12
pIC50 [1]: < 5.30
pIC50 [2]: < 5.30

inhibition [3]: Active
inhibition [4]: Active
inhibition [5]: Active
inhibition [9]: Active
inhibition [13]: Active
inhibition [14]: Active
inhibition [15]: Active
inhibition [16]: Active
inhibition [17]: Active
Structure (SMILES): CC(C)(C)OC(=O)NN=C1C(Cl)=C(Cl)C(Cl)=C1Cl
pIC50 [1]: 6.96 to 7.00
pIC50 [2]: 6.22
Activity [6]: Active
pIC50 [7]: 5.30
Ratio IC50 [8]: 45.5
Activity [10]: inactive
Activity [11]: inactive
Activity [12]: inactive

Structure (SMILES): CC(C)(C)NN=C1C(Cl)=C(Cl)C(Cl)=C1Cl
pIC50 [1]: 5.30 to 5.52
pIC50 [2]: < 5.52

Structure (SMILES): COC1(OC)C(Cl)=C(Cl)C(Cl)=C1Cl
pIC50 [1]: < 5.30

Structure (SMILES): CN(C)N=C1C(Cl)=C(Cl)C(Cl)=C1Cl
pIC50 [1]: 5.52 to 5.89
pIC50 [2]: < 5.52

Structure (SMILES): C#CC(C)(C)OC(=O)NN=C1C(Cl)=C(Cl)C(Cl)=C1Cl
pIC50 [1]: < 5.30

Structure (SMILES): CC(=O)NN=C1C(Cl)=C(Cl)C(Cl)=C1Cl
pIC50 [1]: 6.00

Structure (SMILES): NN=C1C(Cl)=C(Cl)C(Cl)=C1Cl
pIC50 [1]: 5.82 to 5.89
pIC50 [2]: 5.52
Activity [6]: Active
pIC50 [7]: 4.70
Ratio IC50 [8]: 14.3
inhibition [18]: Active
inhibition [9]: inactive
inhibition [17]: Active

inhibition [4]: Active
inhibition [5]: Active
inhibition [17]: Active
Structure (SMILES): O=C(c1ccc(F)cc1)N(N=C1C(Cl)=C(Cl)C(Cl)=C1Cl)C(=O)c1ccc(F)cc1
pIC50 [1]: 6.60 to 6.70
pIC50 [2]: 6.52
Activity [6]: Active
pIC50 [7]: 5.70
Ratio IC50 [8]: 10

Structure (SMILES): Fc1cccc(NN=C2C(Cl)=C(Cl)C(Cl)=C2Cl)c1
pIC50 [1]: 6.22 to 6.30
pIC50 [2]: 5.82

Structure (SMILES): ClC1=C(Cl)C(Cl)=C(Cl)C1=NN(c1ccccc1)c1ccccc1
pIC50 [1]: < 5.52
pIC50 [2]: < 5.52

Structure (SMILES): C#CCOC(=O)NN=C1C(Cl)=C(Cl)C(Cl)=C1Cl
pIC50 [1]: 6.10

Structure (SMILES): NN=C(c1ccccc1)c1ccccc1
pIC50 [1]: < 5.30
pIC50 [2]: < 5.30
